Results published in ChEMBL document CHEMBL1151705, “Novel azalides derived from 16-membered macrolides. Part II: Isolation of the linear 9-formylcarboxylic acid and its sequential macrocyclization with an amino alcohol or an azidoamine” (2008).
In brackets after ≈: the same amount, converted by molar mass.

Tests used:
Format in all cases: functional
Staphylococcus aureus [1] = test: Antimicrobial activity against Staphylococcus aureus 4 constitutively expressing ermA after 20 hrs by agar dilution method
Outline: (§1)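 Agar dilution MIC. S. aureus seed culture was grown in sensitivity test broth. Cell suspension (about 10⁶ CFU/ml) was inoculated onto sensitivity disk agar with 5% horse blood and incubated at 37 °C for 20 h. MIC was the lowest drug concentration that prevented visible growth.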

Streptococcus pneumoniae [2] = test: Antimicrobial activity against Streptococcus pneumoniae 9 expressing mefA after 20 hrs by agar dilution method; settings: Streptococcus pneumoniae, 20 h; read-out: MIC
Outline: (§2)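 Streptococci, H. influenzae and M. catarrhalis were precultured on blood agar plates. Suspensions of about 10⁶ CFU/ml were inoculated onto sensitivity disk agar supplemented with 5% horse blood and incubated at 37 °C for 20 h. MIC was read as the lowest drug concentration with no visible growth.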

Staphylococcus aureus [3] = test: Antimicrobial activity against Staphylococcus aureus 6 expressing inducible ermB after 20 hrs by agar dilution method; outline: as §1
Moraxella catarrhalis [4] = test: Antimicrobial activity against drug-susceptible Moraxella catarrhalis 2 after 20 hrs by agar dilution method; settings: Moraxella catarrhalis, 20 h; read-out: MIC; outline: as §2
Streptococcus pneumoniae [5] = test: Antimicrobial activity against Streptococcus pneumoniae 10 expressing mefA after 20 hrs by agar dilution method; settings: Streptococcus pneumoniae, 20 h; read-out: MIC; outline: as §2
Streptococcus pyogenes [6] = test: Antimicrobial activity against Streptococcus pyogenes 3 expressing mefA after 20 hrs by agar dilution method; settings: Streptococcus pyogenes, 20 h; read-out: MIC; outline: as §2
Streptococcus pneumoniae [7] = test: Antimicrobial activity against drug-susceptible Streptococcus pneumoniae 3 after 20 hrs by agar dilution method; settings: Streptococcus pneumoniae, 20 h; read-out: MIC; outline: as §2
Streptococcus pneumoniae [8] = test: Antimicrobial activity against drug-susceptible Streptococcus pneumoniae DP1 Type1 after 20 hrs by agar dilution method; settings: Streptococcus pneumoniae, 20 h; read-out: MIC; outline: as §2
Staphylococcus aureus [9] = test: Antimicrobial activity against drug-susceptible Staphylococcus aureus 2 after 20 hrs by agar dilution method; settings: Staphylococcus aureus, 20 h; read-out: MIC; outline: as §1
Haemophilus influenzae [10] = test: Antimicrobial activity against drug-susceptible Haemophilus influenzae 2 after 20 hrs by agar dilution method; settings: Haemophilus influenzae, 20 h; read-out: MIC; outline: as §2
Staphylococcus aureus [11] = test: Antimicrobial activity against drug-susceptible Staphylococcus aureus 3 after 20 hrs by agar dilution method; settings: Staphylococcus aureus, 20 h; read-out: MIC; outline: as §1
Haemophilus influenzae [12] = test: Antimicrobial activity against drug-susceptible Haemophilus influenzae 4 after 20 hrs by agar dilution method; settings: Haemophilus influenzae, 20 h; read-out: MIC; outline: as §2
Streptococcus pyogenes [13] = test: Antimicrobial activity against drug-susceptible Streptococcus pyogenes 1 after 20 hrs by agar dilution method; outline: as §2
Staphylococcus aureus [14] = test: Antimicrobial activity against drug-susceptible Staphylococcus aureus 209P JC-1 after 20 hrs by agar dilution method; settings: Staphylococcus aureus, 209P, 20 h; read-out: MIC; outline: as §1
Haemophilus influenzae [15] = test: Antimicrobial activity against drug-susceptible Haemophilus influenzae 1 after 20 hrs by agar dilution method; settings: Haemophilus influenzae, 20 h; read-out: MIC; outline: as §2
Haemophilus influenzae [16] = test: Antimicrobial activity against drug-susceptible Haemophilus influenzae 3 after 20 hrs by agar dilution method; settings: Haemophilus influenzae, 20 h; read-out: MIC; outline: as §2
Streptococcus pneumoniae [17] = test: Antimicrobial activity against Streptococcus pneumoniae 7 expressing inducible ermB after 20 hrs by agar dilution method; outline: as §2
Streptococcus pneumoniae [18] = test: Antimicrobial activity against drug-susceptible Streptococcus pneumoniae 2 after 20 hrs by agar dilution method; settings: Streptococcus pneumoniae, 20 h; read-out: MIC; outline: as §2
Moraxella catarrhalis [19] = test: Antimicrobial activity against drug-susceptible Moraxella catarrhalis 1 after 20 hrs by agar dilution method; settings: Moraxella catarrhalis, 20 h; read-out: MIC; outline: as §2
Streptococcus pneumoniae [20] = test: Antimicrobial activity against Streptococcus pneumoniae 8 expressing inducible ermB after 20 hrs by agar dilution method; outline: as §2
Staphylococcus aureus [21] = test: Antimicrobial activity against Staphylococcus aureus 5 expressing inducible ermB after 20 hrs by agar dilution method; settings: Staphylococcus aureus, 20 h; read-out: MIC; outline: as §1
Streptococcus pneumoniae [22] = test: Antimicrobial activity against Streptococcus pneumoniae 6 constitutively expressing ermB after 20 hrs by agar dilution method; settings: Streptococcus pneumoniae, 20 h; read-out: MIC; outline: as §2
Streptococcus pneumoniae [23] = test: Antimicrobial activity against Streptococcus pneumoniae 4 constitutively expressing ermB after 20 hrs by agar dilution method; settings: Streptococcus pneumoniae, 20 h; read-out: MIC; outline: as §2
Streptococcus pyogenes [24] = test: Antimicrobial activity against Streptococcus pyogenes 2 constitutively expressing ermB after 20 hrs by agar dilution method; outline: as §2
Streptococcus pneumoniae [25] = test: Antimicrobial activity against Streptococcus pneumoniae 5 constitutively expressing ermB/mefA after 20 hrs by agar dilution method; settings: Streptococcus pneumoniae, 20 h; read-out: MIC; outline: as §2
[26] = Streptococcus pyogenes, 20 h, read-out: MIC
[27] = Streptococcus pneumoniae, 20 h, read-out: MIC

| MIC (Staphylococcus aureus [1]) [µg/mL] | MIC (Streptococcus pneumoniae [2]) [µg/mL] | MIC (Staphylococcus aureus [3]) [µg/mL] | MIC (Moraxella catarrhalis [4]) [µg/mL] | MIC (Streptococcus pneumoniae [5]) [µg/mL] | MIC (Streptococcus pyogenes [6]) [µg/mL] | MIC (Streptococcus pneumoniae [8]) [µg/mL] | MIC (Staphylococcus aureus [9]) [µg/mL] | MIC (Staphylococcus aureus [11]) [µg/mL] | MIC (Haemophilus influenzae [12]) [µg/mL] | MIC (Streptococcus pyogenes [13]; [26]) [µg/mL] | MIC (Staphylococcus aureus [14]) [µg/mL] | MIC (Haemophilus influenzae [15]) [µg/mL] | MIC (Haemophilus influenzae [16]) [µg/mL] | MIC (Streptococcus pneumoniae [18]) [µg/mL] | MIC (Moraxella catarrhalis [19]) [µg/mL] | MIC (Staphylococcus aureus [21]) [µg/mL] | MIC (Streptococcus pneumoniae [22]) [µg/mL] | MIC (Streptococcus pyogenes [24]) [µg/mL] | MIC (Streptococcus pneumoniae [25]) [µg/mL] | Compound | also measured |
| --- | --- | --- | --- | --- | --- | --- | --- | --- | --- | --- | --- | --- | --- | --- | --- | --- | --- | --- | --- | --- | --- |
| > 64 | 0.13 (≈ 0.132 µM) | 1 (≈ 1.01 µM) | 2 (≈ 2.03 µM) | 0.13 (≈ 0.132 µM) | 0.5 (≈ 0.507 µM) | 0.06 (≈ 0.0608 µM) | 1 (≈ 1.01 µM) | 0.25 (≈ 0.253 µM) | 16 (≈ 16.2 µM) | 0.13 (≈ 0.132 µM) | 0.5 (≈ 0.507 µM) | > 64 | 16 (≈ 16.2 µM) | 0.25 (≈ 0.253 µM) | 2 (≈ 2.03 µM) | 0.25 (≈ 0.253 µM) | > 64 | > 64 | > 64 | CCOC(=O)[C@H]1[C@H](C)O[C@@H](O[C@H]2[C@H](N(C)C)[C@@H](O)[C@H](O[C@H]3[C@@H](CC=O)C[C@@H](C)[C@@H](O)CN(C)CC(/C=C\Cc4cnc5ccccc5c4)CCOC(=O)C[C@@H](OC(=O)CC)[C@@H]3OC)O[C@@H]2C)C[C@@]1(C)O (some centres undefined) | MIC (Streptococcus pneumoniae [7]): 0.13 µg/mL (≈ 0.132 µM); MIC (Haemophilus influenzae [10]): 8 µg/mL (≈ 8.11 µM); MIC (Streptococcus pneumoniae [17]; [27]): 8 µg/mL (≈ 8.11 µM); MIC (Streptococcus pneumoniae [20]; [27]): 8 µg/mL (≈ 8.11 µM); MIC (Streptococcus pneumoniae [23]): > 64 µg/mL |
| > 128 | 0.03 (≈ 0.0304 µM) | 0.5 (≈ 0.506 µM) | 1 (≈ 1.01 µM) | 0.03 (≈ 0.0304 µM) | 0.25 (≈ 0.253 µM) | 0.015 (≈ 0.0152 µM) | 0.5 (≈ 0.506 µM) | 0.25 (≈ 0.253 µM) | 8 (≈ 8.1 µM) | 0.06 (≈ 0.0607 µM) | 0.25 (≈ 0.253 µM) | 32 (≈ 32.4 µM) | 8 (≈ 8.1 µM) | 0.03 (≈ 0.0304 µM) | 1 (≈ 1.01 µM) | 0.25 (≈ 0.253 µM) | > 128 | > 128 | > 128 | CCOC(=O)[C@H]1[C@H](C)O[C@@H](O[C@H]2[C@H](N(C)C)[C@@H](O)[C@H](O[C@H]3[C@@H](CC=O)C[C@@H](C)[C@@H](O)CN(C)CC(CCCc4ccnc5ccccc45)CCOC(=O)C[C@@H](OC(=O)CC)[C@@H]3OC)O[C@@H]2C)C[C@@]1(C)O (stereo in doubt; form 1) | MIC (Streptococcus pneumoniae [7]): 0.03 µg/mL (≈ 0.0304 µM); MIC (Streptococcus pneumoniae [17]; [27]): 16 µg/mL (≈ 16.2 µM); MIC (Streptococcus pneumoniae [20]; [27]): 16 µg/mL (≈ 16.2 µM); MIC (Streptococcus pneumoniae [23]): > 128 µg/mL |
| > 128 | 0.03 (≈ 0.0304 µM) | 0.25 (≈ 0.253 µM) | 1 (≈ 1.01 µM) | 0.03 (≈ 0.0304 µM) | 0.13 (≈ 0.132 µM) | 0.015 (≈ 0.0152 µM) | 0.5 (≈ 0.507 µM) | 0.13 (≈ 0.132 µM) | 8 (≈ 8.11 µM) | – | 0.13 (≈ 0.132 µM) | 16 (≈ 16.2 µM) | 8 (≈ 8.11 µM) | 0.03 (≈ 0.0304 µM) | 1 (≈ 1.01 µM) | 0.13 (≈ 0.132 µM) | > 128 | > 128 | > 128 | CCOC(=O)[C@H]1[C@H](C)O[C@@H](O[C@H]2[C@H](N(C)C)[C@@H](O)[C@H](O[C@H]3[C@@H](CC=O)C[C@@H](C)[C@@H](O)CN(C)CC(/C=C/Cc4ccnc5ccccc45)CCOC(=O)C[C@@H](OC(=O)CC)[C@@H]3OC)O[C@@H]2C)C[C@@]1(C)O (stereo in doubt; form 1) | MIC (Streptococcus pneumoniae [7]): 0.03 µg/mL (≈ 0.0304 µM); MIC (Streptococcus pyogenes [13]): 0.03 µg/mL (≈ 0.0304 µM); MIC (Streptococcus pneumoniae [17]): 8 µg/mL (≈ 8.11 µM); MIC (Streptococcus pneumoniae [20]): 8 µg/mL (≈ 8.11 µM); MIC (Streptococcus pneumoniae [23]): > 128 µg/mL |
| > 128 | 0.13 (≈ 0.128 µM) | 0.25 (≈ 0.246 µM) | 0.25 (≈ 0.246 µM) | 0.13 (≈ 0.128 µM) | 0.13 (≈ 0.128 µM) | 0.06 (≈ 0.059 µM) | 0.5 (≈ 0.492 µM) | 0.25 (≈ 0.246 µM) | 8 (≈ 7.87 µM) | 0.06 (≈ 0.059 µM) | 0.13 (≈ 0.128 µM) | 16 (≈ 15.7 µM) | 8 (≈ 7.87 µM) | 0.06 (≈ 0.059 µM) | 0.25 (≈ 0.246 µM) | 0.13 (≈ 0.128 µM) | > 128 | > 128 | > 128 | CCOC(=O)[C@H]1[C@H](C)O[C@@H](O[C@H]2[C@H](N(C)C)[C@@H](O)[C@H](O[C@H]3[C@@H](CC=O)C[C@@H](C)[C@@H](O)CN(CCCc4ccnc5ccccc45)CC[C@@H](C)OC(=O)C[C@@H](OC(=O)CC)[C@@H]3OC)O[C@@H]2C)C[C@@]1(C)OC(C)=O | MIC (Haemophilus influenzae [10]): 1 µg/mL (≈ 0.984 µM); MIC (Streptococcus pneumoniae [17]; [27]): 4 µg/mL (≈ 3.94 µM); MIC (Streptococcus pneumoniae [20]; [27]): 8 µg/mL (≈ 7.87 µM) |
| > 128 | 0.13 (≈ 0.131 µM) | 0.5 (≈ 0.503 µM) | 0.5 (≈ 0.503 µM) | 0.06 (≈ 0.0604 µM) | 0.25 (≈ 0.252 µM) | 0.06 (≈ 0.0604 µM) | 1 (≈ 1.01 µM) | 0.25 (≈ 0.252 µM) | 16 (≈ 16.1 µM) | 0.13 (≈ 0.131 µM) | 0.25 (≈ 0.252 µM) | 32 (≈ 32.2 µM) | 8 (≈ 8.05 µM) | 0.06 (≈ 0.0604 µM) | 0.25 (≈ 0.252 µM) | 0.25 (≈ 0.252 µM) | 64 (≈ 64.4 µM) | 64 (≈ 64.4 µM) | > 128 | CCOC(=O)[C@H]1[C@H](C)O[C@@H](O[C@H]2[C@H](N(C)C)[C@@H](O)[C@H](O[C@H]3[C@@H](CC=O)C[C@@H](C)[C@@H](O)CN(CCCCc4ccccc4)CCC[C@@H](C)OC(=O)C[C@@H](OC(=O)CC)[C@@H]3OC)O[C@@H]2C)C[C@@]1(C)OC(C)=O | MIC (Haemophilus influenzae [10]): 0.5 µg/mL (≈ 0.503 µM); MIC (Streptococcus pneumoniae [17]; [27]): 1 µg/mL (≈ 1.01 µM); MIC (Streptococcus pneumoniae [20]; [27]): 1 µg/mL (≈ 1.01 µM) |
